Kir21 block = Kir2.1 (mouse) channel inhibition | P35561 | HEK293-Kir2.1, FluxOR thallium flux fluorescence; hits give low values | B-score at 10 µM | 310,000 tested, 0.85% active | AID 1672;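 active = fluorescence ratio B-score at or below minus 3 SD of library scores, with starting-brightness B-score within 2 SD, cut at about -4.2 in these data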;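 note: channel flux triggered by added potassium and thallium sulfate stimulus; B-score of peak minus minimum fluorescence over baseline after thallium stimulus; more negative B-score means stronger Kir2.1 block with less thallium influx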
RGS4 pot = RGS4 potentiation or activation | HEK293 M3R/inducible RGS4, carbachol calcium flux Fluo4; hits give low values | B-score at 10 µM | 310,000 tested, 0.92% active;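 active = B-score of the integrated calcium signal more than 4 SD below the library mean, with starting fluorescence not abnormally high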;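 note: negative B-score means reduced calcium response which marks RGS4 activation or potentiation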
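Assay system: HEK293 FlpIn-TREx cells, stable M3R, doxycycline-inducible RGS4 / Probe or stimulus: carbachol, ECmax concentration / Times: overnight RGS4 induction, 30 min dye load 37 °C, 20 min compound RT / Signal: kinetic calcium fluorescence imaging with Fluo4-AM dye, 2 µM / Measure: Agonist-evoked peak-minus-minimum fluorescence over baseline, integrated ratio, B score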
MrgX1 antag = human MrgX1 receptor antagonism, primary screen. 310,000 tested, 1.3% active. Q96LB2. AID 588676. B-score at 10 µM. MRGX1-HEK293 calcium flux, Fluo-4, BAM8-22 antagonism; hits give low values;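 active = calcium-response B-score plate-corrected more than 3 library SD below zero, starting fluorescence within 5 deviations, no agonist response on first addition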;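 note: peak minus trough fluorescence over baseline after final BAM8-22 challenge near maximal dose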
Target sequence (Q96LB2 whole entry, looked up): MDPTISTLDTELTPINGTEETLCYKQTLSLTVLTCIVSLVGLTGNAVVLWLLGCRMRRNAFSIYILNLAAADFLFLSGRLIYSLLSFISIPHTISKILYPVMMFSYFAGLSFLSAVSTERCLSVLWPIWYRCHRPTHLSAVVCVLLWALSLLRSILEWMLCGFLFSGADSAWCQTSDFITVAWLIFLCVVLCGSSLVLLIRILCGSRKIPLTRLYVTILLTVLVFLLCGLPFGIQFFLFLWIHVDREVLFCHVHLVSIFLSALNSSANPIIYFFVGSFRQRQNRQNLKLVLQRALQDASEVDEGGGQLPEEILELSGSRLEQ
MrgX1 PAM = human MrgX1 positive allosteric modulation, primary screen. B-score at 10 µM. Q96LB2. MrgX1-HEK293, Fluo-4 calcium flux, FDSS; hits give high values. 310,000 tested, 0.63% active;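 active = plate-corrected calcium response at least 3 library SD above typical, normal starting fluorescence, not activating the receptor alone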;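 note: compound read alongside a low EC10 to EC30 dose of BAM8-22 agonist; peak minus trough fluorescence over baseline measured at the second addition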
RGS4 inh = human RGS4 inhibition. P49798. HEK293 M3R/RGS4 inducible, Fluo-4 calcium flux; hits give high values; triggered by carbachol at its EC20. B-score at 10 µM. 310,000 tested, 0.45% active. AID 463165;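 active = B-score, a plate-corrected calcium signal, over three deviations above library mean, with baseline fluorescence within five deviations of library mean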;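 note: RGS4 expression induced by doxycycline in cells with stable M3 receptor; B-score is computed from the integrated fluorescence ratio over baseline after carbachol; higher B-score means a larger calcium signal and so more RGS4 inhibition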
Target sequence (P49798 whole entry, looked up): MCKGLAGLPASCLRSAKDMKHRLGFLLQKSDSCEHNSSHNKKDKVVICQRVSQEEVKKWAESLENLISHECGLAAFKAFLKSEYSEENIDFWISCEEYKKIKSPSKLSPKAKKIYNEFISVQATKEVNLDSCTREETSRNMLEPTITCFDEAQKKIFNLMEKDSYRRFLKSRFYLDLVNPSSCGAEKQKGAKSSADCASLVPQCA
MrgX1 ag = activates human MrgX1 receptor signaling. AID 588627. MrgX1-HEK293 cells, Fluo-4 calcium fluorescence, agonist mode; hits give high values. 310,000 tested, 0.44% active. B-score at 10 µM. Q96LB2;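 active = calcium response B-score plate-corrected fluorescence ratio at least 3 library SD, with starting fluorescence B-score inside 5 SD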
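Test system: Stable human MrgX1 HEK293 cell line | Schedule: Overnight plating before 1 h dye loading | Read-out basis: Baseline-normalised fluorescence change ratio, B-scored | Detection: Kinetic calcium dye fluorescence, Fluo-4 NW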
Each line names hits and unclear results; the compound was inactive in the other large screens. Shown are actives, neighbours in structure and some others; about 4.1% of the full set was active somewhere.

CCCc1cnc(NCCNCC(O)COc2ccc(Cl)c(Cl)c2)nc1 (centres undefined)	Kir21 block -6.5
CCCCn1c(=N)n(CCOc2ccc(C)cc2)c2ccccc21	Kir21 block -4.6
Cc1cccc(C)c1OCC(=O)NNC(=S)NC(=O)C1CC1	MrgX1 ag 63
COc1ccc(C(=O)NCCCc2ccccc2)cc1	none
CCOC(=O)c1sc(=S)n(-c2ccccc2Cl)c1SC	RGS4 pot -8.8, MrgX1 PAM 10
COc1ccccc1CNC(=O)c1cc(C)nn1-c1ccccc1	none
O=C(Cn1nc(-c2ccccc2)c2ccccc2c1=O)NN1CCOCC1	none
COc1ccc(/C=C2\SC(=O)NC2=S)cc1OC	MrgX1 ag 63
N=c1n(CCO)c2ccccc2n1CCOc1ccc(Cl)cc1Cl	Kir21 block -4.4
Cc1nn(-c2ccccc2)c(C)c1S(=O)(=O)O	none
CC(C)c1cc(Br)ccc1OCCCN1C(=O)NC(C)(C)C1=O	Kir21 block -6.8
CC(C)N(C(=S)NC1CCCCC1)c1ccccc1	none
COc1cc(OC)c(C(=O)NC23CC4CC(CC(C4)C2)C3)cc1OC	none
CCC(=O)OCc1c(C(F)(F)F)nn(C)c1Sc1ccc(Cl)cc1	Kir21 block -4.9
OC(CNCC1CCCO1)Cn1c2ccc(Cl)cc2c2cc(Cl)ccc21 (centres undefined)	Kir21 block -5.43
CN1CCN(CCCNC(=O)c2ccc(/C=C3\Oc4ccccc4N(Cc4ccccc4F)C3=O)cc2)CC1	RGS4 pot -8.3
Cc1noc(C)c1COC(=O)COc1cccc2c1OC(C)(C)C2	Kir21 block -5.52
OCC1(CCc2ccccc2)CCN(Cc2ccc(OC(F)F)cc2)CC1	none (no result: MrgX1 antag, MrgX1 PAM, MrgX1 ag)
O=C(Cc1ccc(F)cc1)Nc1ccccc1N1CCCC1	Kir21 block -5.4
Cc1cccc(OCC(O)CN2CCc3ccccc3C2)c1 (centres undefined)	Kir21 block -8.8
CCOC(=O)C1=C(C)N=c2s/c(=C\c3ccc(C(=O)O)cc3)c(=O)n2C1c1ccc(F)cc1 (centres undefined)	RGS4 pot -7.4, MrgX1 antag -4.8
COc1cccc(OCC(O)CN2CCc3ccccc3C2)c1 (centres undefined)	none
Cc1ccc(-c2cc(C(=O)N3CCN(c4ncccn4)CC3)c3ccccc3n2)cc1	none
O=C(N/C(=C\c1ccccc1)C(=O)N1CCN(CCO)CC1)c1ccccc1	none
CCCNC(=O)CS(=O)Cc1nc(-c2ccc(OC)cc2)oc1C (centres undefined)	none
COc1ccc(CCn2c(=N)c(S(=O)(=O)c3ccc(Cl)cc3)cc3c(=O)n4ccccc4nc32)cc1	MrgX1 antag -5.5
Cc1nc2scc(C)n2c(=O)c1S(=O)(=O)N1CCN(c2ccc(F)cc2)CC1	none
COc1ccc(-c2cc(-c3nnc(COC(=O)C4CC4)o3)c3ccccc3n2)cc1OC	none
OCC1(CCCc2ccccc2)CCN(Cc2ccc(F)cc2)CC1	Kir21 block -6.2
Cc1ccc(OCC(O)CN2CCc3ccccc3C2)c(C)c1 (centres undefined)	Kir21 block -7.9
O=C(C1=COCCO1)N1CCN(S(=O)(=O)c2cccc(Cl)c2Cl)CC1	MrgX1 antag -5.65
COc1ccc(O[C@H]2C=C[C@@H](c3ccccc3)O[C@@H]2COC(=O)CC/C(C)=N/OC[C@@H](O)COCc2ccco2)cc1	RGS4 pot -9.7
C=C(C)CSc1nc2sc3c(c2c(=O)n1-c1ccccc1)CCN(C)C3	RGS4 pot -7.5
CC(C)CC(C(=O)Nc1oc(-c2ccccc2)c(-c2ccccc2)c1C#N)N1C(=O)c2ccccc2C1=O (centres undefined)	none
COc1ccc(Nc2cc(C)c3c(O)cccc3n2)cc1	Kir21 block -13
COc1ccc(/C=C/CN2CCC(Oc3ccc(C(=O)N4CCCCC4)cc3)CC2)cc1	none
CCCCCCCCCCOC(=O)Cn1c(COc2cccc(C)c2)[n+](C)c2ccccc21	Kir21 block -12.5, RGS4 pot -8.47, MrgX1 antag -5.94
Cc1cc(NC(=O)CSc2nnc(C3COc4ccccc4O3)n2N)no1 (centres undefined)	none
C[C@@H]1O[C@@H](OC2C(O)C(OCCc3ccc(O)c(O)c3)OC(CO)C2OC(=O)/C=C/c2ccc(O)c(O)c2)[C@H](O)[C@H](O)[C@H]1O (some centres undefined)	MrgX1 antag -5.1
Cc1ccc(NC(=O)Cn2cc3c(n2)CCC(C)C3)cc1 (centres undefined)	none
CCOc1ccc(CCNC(=O)C2(c3ccccc3)CC2)cc1OCC	Kir21 block -4.5
CCCOc1ccc(C(=O)NNC(=S)NC(=O)CC)cc1	MrgX1 ag 51
CCN(CC)CCN(C(=O)C1=COCCO1)c1nc2cc3c(cc2s1)OCO3	none
CCOc1ccc(NC(=O)CSc2nnc(CCNC(=O)c3ccc(OC)cc3)n2C)cc1	MrgX1 antag -6.3
CCN(Cc1ccccc1)C(=O)c1cc2c(OC)c(OC)c(OC)cc2[nH]1	none
COc1cc(N2CCCC2)c(OC)cc1/C=C(/C#N)c1ccc(Br)cc1	MrgX1 antag -4.6
Cc1onc(-c2ccccc2Cl)c1C(=O)Nc1ccc(OCC(=O)N2CCOCC2)cc1	none
O=C(N1CCOCC1)N1CCN(c2ccccc2)CC1	none
COC(=O)C1=C(C(=O)c2ccccc2)C(c2ccccc2)n2nnnc2N1 (centres undefined)	none
CCOc1cc(S(=O)(=O)NCc2ccccn2)c(C)cc1C	Kir21 block -4.7
O=S(=O)(c1ccc(Cl)cc1)N1CCC(O)(CN2CCN(Cc3ccccc3)CC2)CC1	Kir21 block -5.4
COc1ccc(Br)cc1CN(C)CC(=O)Nc1cccc(S(N)(=O)=O)c1	Kir21 block -4.6
CCCCNC(=S)Nc1ccccc1Cc1ccccc1	Kir21 block -4.74
CC[C@@H](C)[C@H](CNC)NC[C@@H](Cc1cccc2ccccc12)NCCc1cccc(C(F)(F)F)c1	Kir21 block -6.5, RGS4 pot -9.3
CCC(C)C(=O)Nc1nc(C)c(-c2csc(Nc3cc(Cl)ccc3OC)n2)s1 (centres undefined)	none
CCN(CC(=O)Nc1c(F)cccc1F)C(=O)CSc1ccc(F)cc1	none
Cc1cccc(N2CCN(C(=O)CCN3C(=S)NC(C)(C)CC3C)CC2)c1C (centres undefined)	none
Cc1onc(-c2c(Cl)cccc2Cl)c1C(=O)NN1CCCCCC1	RGS4 pot -8.44
O=C(COC(=O)C1CC(=O)N(Cc2ccco2)C1)c1ccc(OC(=O)c2ccccc2)cc1 (centres undefined)	Kir21 block -6.21
CC1(C)CC(=O)c2c(O)cc(OCC(=O)Nc3ccc(S(N)(=O)=O)cc3)cc2O1	none
O=C1c2ccccc2CCC12N=NCC2c1ccc(Br)cc1 (centres undefined)	none
CC(C)(C)c1cc(C(=O)Nc2ccc(F)cc2)n(Cc2ccc(F)cc2)n1	none
CCN(CCCC(=O)c1ccc(F)cc1)CCc1ccccc1	RGS4 pot -7.1
CC(C)(C)c1ccc(/C=C2\Oc3cc(O)ccc3C2=O)cc1	none

Screens from PubChem.
